Like-named read-outs stand apart in the source and are kept apart here.

One series concerns ABCB1. Particulars: cited from earlier work.
The target of series [1] is T1, human ABCG2 (Homo sapiens, UniProt Q9UNQ0).
T1 sequence (Q9UNQ0 1-655): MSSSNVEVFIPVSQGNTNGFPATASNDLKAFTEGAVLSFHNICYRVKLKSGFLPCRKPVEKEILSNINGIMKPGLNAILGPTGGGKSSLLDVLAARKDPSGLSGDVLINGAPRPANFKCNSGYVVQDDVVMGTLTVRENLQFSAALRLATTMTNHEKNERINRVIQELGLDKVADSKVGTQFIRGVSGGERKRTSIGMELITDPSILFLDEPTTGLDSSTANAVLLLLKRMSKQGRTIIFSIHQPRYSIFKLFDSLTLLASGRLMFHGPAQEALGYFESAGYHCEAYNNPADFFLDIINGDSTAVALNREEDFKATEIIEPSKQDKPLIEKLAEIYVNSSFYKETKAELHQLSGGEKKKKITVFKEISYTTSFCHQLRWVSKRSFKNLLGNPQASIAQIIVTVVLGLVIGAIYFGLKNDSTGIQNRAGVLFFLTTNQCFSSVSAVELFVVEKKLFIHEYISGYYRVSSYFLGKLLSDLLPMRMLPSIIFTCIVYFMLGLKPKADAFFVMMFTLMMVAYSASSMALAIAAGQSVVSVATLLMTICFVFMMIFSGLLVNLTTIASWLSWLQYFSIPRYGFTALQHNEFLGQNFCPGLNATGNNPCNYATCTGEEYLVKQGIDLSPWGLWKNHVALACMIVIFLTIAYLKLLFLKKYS
The series is classed as biochemical. The method in brief:
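Human ABCG2 (N-terminal His10) vesicles from baculovirus-infected High Five cells; 35 μg protein/50 μL in MES-Tris pH 6.8 buffer with 2 mM DTT. Photosensitizer (0–20 μM) added at 37 °C for 3 min, then 690 nm light (0–5 J/cm2, 50 mW/cm2). Fixed 0.5 J/cm2 for the dose series; fixed 2 μM for the fluence series. Denatured at 37 °C for 20 min, 7% Tris-acetate gel, 10 μg/lane, colloidal blue stain, densitometry.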

Series [2] concerns the target T2, human ABCB1 (Homo sapiens, UniProt P08183). The series is classed as biochemical. The following applies: 2 μM BPD, 690 nm.
Series [3] has as its target T2, human ABCB1. The series is classed as biochemical.
Series [4] deals with T2, human ABCB1. The class given is biochemical. This is another data set of the same source.
For series [5], the target named is T1, human ABCG2. Nature of the series: Vanadate. The class given is biochemical. Particulars: read-out: IC50 for ATPase activity of ABCG2; light activation (+hv) 690 nm, 0.05 J/cm2, 50 mW/cm2; membrane vesicles.
Series [6] concerns the target T2, human ABCB1. The series is classed as biochemical. This is another data set of the same source.
Setting [7] is: 2 μM BPD, light fluence increased from 0 to 5 J/cm2.
The mark [8] stands for this setting: BPD 20 μM + light 690 nm, 5 J/cm2, 50 mW/cm2.

T2 sequence (P08183 whole entry): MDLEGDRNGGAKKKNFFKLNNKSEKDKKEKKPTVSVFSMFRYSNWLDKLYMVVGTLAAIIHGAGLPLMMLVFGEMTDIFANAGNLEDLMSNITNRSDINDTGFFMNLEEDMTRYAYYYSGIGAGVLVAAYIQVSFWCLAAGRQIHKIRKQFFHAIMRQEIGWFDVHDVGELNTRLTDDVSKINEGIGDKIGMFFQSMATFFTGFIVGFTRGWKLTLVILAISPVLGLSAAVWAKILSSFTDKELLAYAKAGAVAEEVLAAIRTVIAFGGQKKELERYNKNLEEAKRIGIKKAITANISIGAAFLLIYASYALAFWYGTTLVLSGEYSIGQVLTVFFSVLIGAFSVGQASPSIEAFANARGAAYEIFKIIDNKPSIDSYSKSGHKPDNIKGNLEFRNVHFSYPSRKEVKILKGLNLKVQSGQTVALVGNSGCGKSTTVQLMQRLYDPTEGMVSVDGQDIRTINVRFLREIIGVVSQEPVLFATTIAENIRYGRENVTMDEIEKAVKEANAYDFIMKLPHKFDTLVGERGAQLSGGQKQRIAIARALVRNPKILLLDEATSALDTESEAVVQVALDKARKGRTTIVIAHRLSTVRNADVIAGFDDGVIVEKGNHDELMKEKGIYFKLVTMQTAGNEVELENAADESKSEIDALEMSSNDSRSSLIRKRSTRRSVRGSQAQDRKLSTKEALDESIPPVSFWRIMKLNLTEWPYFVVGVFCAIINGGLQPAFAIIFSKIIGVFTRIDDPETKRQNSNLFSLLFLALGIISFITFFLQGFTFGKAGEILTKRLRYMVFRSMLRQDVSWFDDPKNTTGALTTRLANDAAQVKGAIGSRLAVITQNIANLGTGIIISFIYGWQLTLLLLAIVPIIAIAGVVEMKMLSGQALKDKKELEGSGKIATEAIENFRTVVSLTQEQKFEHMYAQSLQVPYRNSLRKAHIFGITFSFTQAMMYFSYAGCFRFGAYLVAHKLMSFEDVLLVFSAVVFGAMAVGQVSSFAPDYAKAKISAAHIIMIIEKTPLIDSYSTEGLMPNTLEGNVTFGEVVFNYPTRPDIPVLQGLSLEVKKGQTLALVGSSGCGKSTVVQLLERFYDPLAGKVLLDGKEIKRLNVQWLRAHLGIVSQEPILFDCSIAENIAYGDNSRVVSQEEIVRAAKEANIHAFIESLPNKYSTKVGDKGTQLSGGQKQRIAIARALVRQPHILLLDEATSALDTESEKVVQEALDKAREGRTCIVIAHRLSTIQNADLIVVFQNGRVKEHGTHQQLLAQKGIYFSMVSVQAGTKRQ

Regarding `COc1cc2c(cc1OC)CN(CCc1ccc(NC(=O)c3cccc4c(=O)c5cccc(OC)c5[nH]c34)cc1)CC2` [elacridar], the “concentrations inhibiting both drug transport and ATPase activity of ABCB1” value in the series on ABCB1 was “sub-micromolar concentrations”.
`COc1cc2c(cc1OC)CN(CCc1ccc(NC(=O)c3cc(OC)c(OC)cc3NC(=O)c3cnc4ccccc4c3)cc1)CC2` [tariquidar]: the “concentrations inhibiting both drug transport and ATPase activity of ABCB1” value in the series on ABCB1 is on record as “sub-micromolar concentrations”.
`O[C@@H](COc1cccc2ncccc12)CN1CCN([C@@H]2c3ccccc3[C@@H]3[C@H](c4ccccc42)C3(F)F)CC1` [zosuquidar]: in the series on ABCB1, the “concentrations inhibiting both drug transport and ATPase activity of ABCB1” value is reported as “sub-micromolar concentrations”.
Usually IC50 stands for the concentration that inhibits the measured activity by half. Consider benzoporphyrin derivative [BPD], for which the “reduction of monomeric ABCG2 band intensity” value on human ABCG2 [1] (setting [7]) came to 5.4 fold. In addition, the “BPD concentration at which ABCG2 aggregation bands became evident” value on human ABCG2 [1] (0.5 J/cm2, 690 nm) is “higher than 0.5 μM”. The “band corresponding to monomeric ABCG2” value at human ABCG2 [1] (setting [8]) is listed as “disappeared”. In addition, the “intensity of protein band of monomeric (non-aggregated) ABCG2” value on human ABCG2 [1] (BPD alone 20 μM, no light) is “did not alter”. Besides, the “disappearance of protein band corresponding to monomeric ABCB1 in nanodiscs” value is reported as 49.0 ± 2.6% at human ABCB1 [2] (50 mW/cm2, 0.5 J/cm2) and 88.0 ± 3.5% at human ABCB1 [2] (50 mW/cm2, 5 J/cm2). Further, the “further reduction of ATPase activity of ABCB1 by light activation” value on human ABCB1 [3] (+hv 690 nm, 0.05 J/cm2, 50 mW/cm2 versus −hv, stated jointly for ABCB1 and ABCG2) is given as “up to 12 fold”. Also, the IC50 was 700 ± 100 nM at human ABCB1 [3] (read-out: IC50 for ATPase activity of ABCB1, light activation (+hv) 690 nm, 0.05 J/cm2, 50 mW/cm2, membrane vesicles) and 800 ± 100 nM at human ABCG2 [5]. Also, on human ABCB1 [4] (setting [7]), the “reduction of monomeric ABCB1 band intensity” value was 9.1 fold. The “BPD concentration at which ABCB1 aggregation bands became evident” value on human ABCB1 [4] (0.5 J/cm2, 690 nm) is on record as “higher than 0.5 μM”. The “band corresponding to monomeric ABCB1” value at human ABCB1 [4] (setting [8]) was “disappeared”. Besides, at human ABCB1 [4] (BPD alone 20 μM, no light), the “intensity of protein band of monomeric (non-aggregated) ABCB1” value was “did not alter”. In addition, the “reduction of ATPase activity of ABCB1 in nanodiscs” value at human ABCB1 [6] (absence of light activation) turned out to be 51.7 ± 5.3%; at human ABCB1 [6] (light activation 690 nm, 0.05 J/cm2, 50 mW/cm2), 97.3 ± 1.3%.

Source of the values: PMC9476936 (ACS Pharmacology & Translational Science, 2021).
